ChEMBL document CHEMBL1126631, “Synthesis and biological activities of angiotensin II, Sarilesin, and Sarmesin analogues containing Aze or Pip at position 7” (J Med Chem, 1993)

target: Angiotensin II receptor (Rattus norvegicus) (UniProt P29089+P25095+P35351); test: Evaluated for its agonistic activity using rat uterus bioassay in Dawley rats (% of ANG II); type: functional, tissue-based
In short: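 Defatted uterine horns from diethylstilbestrol-primed virgin Sprague–Dawley rats (150–250 g), suspended under 1-g tension in a 3-mL oxygenated bath (150 mM NaCl, 5.6 mM KCl, 0.18 mM NaHCO3, 1.4 mM glucose, pH 7.0). Isotonic contractions recorded; activity found by matching the response to an equivalent human ANGII response. Values are means of the stated number of experiments.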

Row | SMILES | Agonist activity
1 | CC[C@H](C)[C@H](NC(=O)[C@H](Cc1ccc(O)cc1)NC(=O)[C@@H](NC(=O)[C@H](CCCN=C(N)N)NC(=O)CNC)C(C)C)C(=O)N[C@@H](Cc1c[nH]cn1)C(=O)N1CCC1C(=O)N[C@@H](Cc1ccccc1)C(=O)O (stereo not given in full) | 98
2 | CC[C@H](C)[C@H](NC(=O)[C@H](Cc1ccc(O)cc1)NC(=O)[C@@H](NC(=O)[C@@H](N)CCCN=C(N)N)C(C)C)C(=O)N[C@@H](Cc1c[nH]cn1)C(=O)N1CCC1C(=O)N[C@@H](Cc1ccccc1)C(=O)O (stereo not given in full) | 35
3 | CC[C@H](C)[C@H](NC(=O)[C@H](Cc1ccc(O)cc1)NC(=O)[C@@H](NC(=O)[C@H](CCCN=C(N)N)NC(=O)C(C)(C)N)C(C)C)C(=O)N[C@@H](Cc1c[nH]cn1)C(=O)N1CCCC[C@@H]1C(=O)N[C@@H](Cc1ccccc1)C(=O)O | 65
4 | CC[C@H](C)[C@H](NC(=O)[C@H](Cc1ccc(O)cc1)NC(=O)[C@@H](NC(=O)[C@H](CCCN=C(N)N)NC(=O)C(C)(C)N)C(C)C)C(=O)N[C@@H](Cc1c[nH]cn1)C(=O)N1CCC1C(=O)N[C@@H](Cc1ccccc1)C(=O)O (stereo not given in full) | 34
5 | CC[C@@H](C)[C@H](NC(=O)C1CCN1C(=O)[C@H](Cc1c[nH]cn1)NC(=O)[C@@H](NC(=O)[C@H](Cc1ccc(O)cc1)NC(=O)[C@@H](NC(=O)[C@H](CCCN=C(N)N)NC(=O)CNC)C(C)C)[C@@H](C)CC)C(=O)O (stereo not given in full) | < 0.1
6 | CC[C@@H](C)[C@H](NC(=O)C1CCN1C(=O)[C@H](Cc1c[nH]cn1)NC(=O)[C@@H](NC(=O)[C@H](Cc1ccc(O)cc1)NC(=O)[C@@H](NC(=O)[C@H](CCCN=C(N)N)NC(=O)C(C)(C)N)C(C)C)[C@@H](C)CC)C(=O)O (stereo not given in full) | < 0.1
7 | CC[C@H](C)[C@H](NC(=O)[C@H](Cc1ccc(O)cc1)NC(=O)[C@@H](NC(=O)[C@H](CCCN=C(N)N)NC(=O)CNC)C(C)C)C(=O)N[C@@H](Cc1c[nH]cn1)C(=O)N1CCCC[C@@H]1C(=O)N[C@@H](Cc1ccccc1)C(=O)O | 184
8 | CC[C@@H](C)[C@H](NC(=O)[C@H]1CCCCN1C(=O)[C@H](Cc1c[nH]cn1)NC(=O)[C@@H](NC(=O)[C@H](Cc1ccc(O)cc1)NC(=O)[C@@H](NC(=O)[C@H](CCCN=C(N)N)NC(=O)CNC)C(C)C)[C@@H](C)CC)C(=O)O | < 0.1
9 | CC[C@H](C)[C@H](NC(=O)[C@@H]1CCCN1C(=O)[C@H](Cc1c[nH]cn1)NC(=O)[C@@H](NC(=O)[C@H](Cc1ccc(O)cc1)NC(=O)[C@@H](NC(=O)[C@H](CCCN=C(N)N)NC(=O)CNC)C(C)C)[C@@H](C)CC)C(=O)O | 0.1
10 | CC[C@H](C)[C@H](NC(=O)[C@H](Cc1ccc(O)cc1)NC(=O)[C@@H](NC(=O)[C@H](CCCN=C(N)N)NC(=O)CNC)C(C)C)C(=O)N[C@@H](Cc1c[nH]cn1)C(=O)N1CCC[C@H]1C(=O)N[C@@H](Cc1ccccc1)C(=O)O | 160
11 | CC[C@@H](C)[C@H](NC(=O)[C@H]1CCCCN1C(=O)[C@H](Cc1c[nH]cn1)NC(=O)[C@@H](NC(=O)[C@H](Cc1ccc(O)cc1)NC(=O)[C@@H](NC(=O)[C@H](CCCN=C(N)N)NC(=O)C(C)(C)N)C(C)C)[C@@H](C)CC)C(=O)O | < 0.1

target: T1, Angiotensin II receptor (Rattus norvegicus, UniProt P29089+P25095+P35351); test: Antagonistic activity (pA2) was determined as the negative logarithm of the concentration required to reduce the response to an EC50 dose of ANG II to the response to half the EC50.; type: functional
T1 sequence (P29089 whole entry): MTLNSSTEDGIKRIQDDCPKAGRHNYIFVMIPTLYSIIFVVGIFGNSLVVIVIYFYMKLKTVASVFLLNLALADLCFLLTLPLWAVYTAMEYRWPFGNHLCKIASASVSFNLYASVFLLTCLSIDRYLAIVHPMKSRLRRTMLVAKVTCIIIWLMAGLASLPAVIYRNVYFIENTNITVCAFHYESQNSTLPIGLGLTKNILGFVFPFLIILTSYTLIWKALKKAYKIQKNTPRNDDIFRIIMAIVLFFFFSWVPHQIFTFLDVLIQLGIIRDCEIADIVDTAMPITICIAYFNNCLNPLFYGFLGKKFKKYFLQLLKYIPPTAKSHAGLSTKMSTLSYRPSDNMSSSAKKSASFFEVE
T1 sequence (P25095 whole entry): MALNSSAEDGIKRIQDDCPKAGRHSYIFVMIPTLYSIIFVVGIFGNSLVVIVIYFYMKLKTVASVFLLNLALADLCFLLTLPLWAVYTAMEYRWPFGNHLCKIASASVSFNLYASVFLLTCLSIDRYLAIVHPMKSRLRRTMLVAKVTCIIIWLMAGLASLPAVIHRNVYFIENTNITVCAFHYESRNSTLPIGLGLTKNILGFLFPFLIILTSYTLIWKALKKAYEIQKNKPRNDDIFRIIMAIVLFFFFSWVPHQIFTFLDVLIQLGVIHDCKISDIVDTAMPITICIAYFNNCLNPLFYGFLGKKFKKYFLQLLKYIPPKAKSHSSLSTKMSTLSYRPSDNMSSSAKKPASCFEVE
T1 sequence (P35351 whole entry): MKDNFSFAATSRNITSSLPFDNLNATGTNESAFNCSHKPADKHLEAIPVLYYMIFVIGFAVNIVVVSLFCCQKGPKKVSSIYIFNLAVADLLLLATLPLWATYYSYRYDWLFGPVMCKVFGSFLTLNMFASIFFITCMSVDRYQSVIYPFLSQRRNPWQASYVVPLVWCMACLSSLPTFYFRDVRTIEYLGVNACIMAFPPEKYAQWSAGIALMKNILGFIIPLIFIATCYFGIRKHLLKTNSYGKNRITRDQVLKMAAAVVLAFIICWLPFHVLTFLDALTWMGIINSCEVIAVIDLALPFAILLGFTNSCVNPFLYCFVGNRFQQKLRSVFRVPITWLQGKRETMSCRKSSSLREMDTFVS
In short: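 Isolated uterine horns (defatted) from diethylstilbestrol-primed virgin Sprague–Dawley rats (150–250 g), held under 1-g tension in a 3-mL bath of 150 mM NaCl, 5.6 mM KCl, 0.18 mM NaHCO3, 1.4 mM glucose, pH 7.0, oxygenated. Isotonic contractions recorded. Human ANGII as standard; values are means of the stated number of experiments.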

Row | SMILES | pA2
12 | CC[C@H](C)[C@H](NC(=O)[C@H](Cc1ccc(OC)cc1)NC(=O)[C@@H](NC(=O)[C@H](CCCN=C(N)N)NC(=O)CNC)C(C)C)C(=O)N[C@@H](Cc1c[nH]cn1)C(=O)N1CCC[C@H]1C(=O)N[C@@H](Cc1ccccc1)C(=O)O | 7.7
13 | CC[C@H](C)[C@H](NC(=O)[C@H](Cc1ccc(OC)cc1)NC(=O)[C@@H](NC(=O)[C@@H](N)CCCN=C(N)N)C(C)C)C(=O)N[C@@H](Cc1c[nH]cn1)C(=O)N1CCCC[C@H]1C(=O)N[C@@H](Cc1ccccc1)C(=O)O | < 5
14 | CC[C@H](C)[C@H](NC(=O)[C@@H]1CCN1C(=O)[C@H](Cc1c[nH]cn1)NC(=O)[C@@H](NC(=O)[C@H](Cc1ccc(O)cc1)NC(=O)[C@@H](NC(=O)[C@H](CCCN=C(N)N)NC(=O)CNC)C(C)C)[C@@H](C)CC)C(=O)O | 7.9
15 | CC[C@H](C)[C@H](NC(=O)[C@H](Cc1ccc(OC)cc1)NC(=O)[C@@H](NC(=O)[C@H](CCCN=C(N)N)NC(=O)CNC)C(C)C)C(=O)N[C@@H](Cc1c[nH]cn1)C(=O)N1CCCC[C@H]1C(=O)N[C@@H](Cc1ccccc1)C(=O)O | 6.5
16 | CC[C@H](C)[C@H](NC(=O)[C@@H]1CCCCN1C(=O)[C@H](Cc1c[nH]cn1)NC(=O)[C@@H](NC(=O)[C@H](Cc1ccc(O)cc1)NC(=O)[C@@H](NC(=O)[C@H](CCCN=C(N)N)NC(=O)CNC)C(C)C)[C@@H](C)CC)C(=O)O | 8.3
17 | CC[C@H](C)[C@H](NC(=O)[C@H](Cc1ccc(OC)cc1)NC(=O)[C@@H](NC(=O)[C@H](CCCN=C(N)N)NC(=O)CNC)C(C)C)C(=O)N[C@@H](Cc1c[nH]cn1)C(=O)N1CC[C@H]1C(=O)N[C@@H](Cc1ccccc1)C(=O)O | 7.4
18 | CC[C@H](C)[C@H](NC(=O)[C@@H]1CCN1C(=O)[C@H](Cc1c[nH]cn1)NC(=O)[C@@H](NC(=O)[C@H](Cc1ccc(O)cc1)NC(=O)[C@@H](NC(=O)[C@H](CCCN=C(N)N)NC(=O)C(C)(C)N)C(C)C)[C@@H](C)CC)C(=O)O | 7.1
19 | CC[C@H](C)[C@H](NC(=O)[C@H](Cc1ccc(OC)cc1)NC(=O)[C@@H](NC(=O)[C@@H](N)CCCN=C(N)N)C(C)C)C(=O)N[C@@H](Cc1c[nH]cn1)C(=O)N1CC[C@H]1C(=O)N[C@@H](Cc1ccccc1)C(=O)O | < 5
20 | CC[C@H](C)[C@H](NC(=O)[C@@H]1CCCCN1C(=O)[C@H](Cc1c[nH]cn1)NC(=O)[C@@H](NC(=O)[C@H](Cc1ccc(O)cc1)NC(=O)[C@@H](NC(=O)[C@H](CCCN=C(N)N)NC(=O)C(C)(C)N)C(C)C)[C@@H](C)CC)C(=O)O | 7.6
